In ChEMBL document CHEMBL2406992, “Validation of inhibitors of an ABC transporter required to transport lipopolysaccharide to the cell surface in Escherichia coli” (2013):
≈ marks a conversion by molar mass, not a printed value. Calls of active or inactive are those of the source. The calls are words filed in the database; no cut-off is given here.

Experiments:
Escherichia coli [1] = experiment: Antibacterial activity against Escherichia coli MC4100 assessed as growth inhibition after 24 hrs by microdilution method; format: functional; conditions: MC4100, 24 h
Escherichia coli [2] = experiment: Inhibition of Escherichia coli MC4100 LptBFGC overexpressed in Escherichia coli BL21 (deltaDE3) assessed as inorganic phosphate release at 100 uM after 5 mins by molybdate method
Procedure, shortened: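 Detergent-purified LptBFGC, 0.2 μM in 50 mM Tris-HCl pH 8.0, 500 mM NaCl, 10% glycerol, 0.05% DDM. Preincubated 5 min at 25 °C with 100 μM inhibitor (2% DMSO final). Reaction started with 0.5 mM ATP at 25 °C and stopped in the linear range with 12% SDS. Phosphate was measured by modified molybdate method, relative to uninhibited DMSO control.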

Escherichia coli [3] = experiment: Antibacterial activity against Escherichia coli NR698 assessed as growth inhibition after 24 hrs by microdilution method; format: functional; conditions: NR698, 24 h
Escherichia coli [4] = experiment: Inhibition of Escherichia coli MC4100 His6-tagged LptB overexpressed in Escherichia coli BL21 (deltaDE3) assessed as inorganic phosphate release at 100 uM after 5 mins by molybdate method
Procedure, shortened: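 Single-point assay. Purified His-LptB (7 μM) in 50 mM Tris-HCl pH 8.0, 500 mM NaCl, 10% glycerol was preincubated 5 min at 25 °C with 100 μM inhibitor (2% DMSO final). Started with 1 mM ATP at 25 °C and quenched in the linear range with 12% SDS. Released phosphate was read by molybdate absorbance, relative to a DMSO control.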

Escherichia coli [5] = experiment: Inhibition of Escherichia coli MC4100 His6-tagged LptB overexpressed in Escherichia coli BL21 (deltaDE3) assessed as inorganic phosphate release after 5 mins by molybdate method
Procedure, shortened: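 His-tagged LptB, Ni-NTA and size-exclusion purified, at 7 μM in 50 mM Tris-HCl pH 8.0, 500 mM NaCl, 10% glycerol. Varied inhibitor concentrations (DMSO, 2% final) were preincubated 5 min at 25 °C, then ATP was added at 25 °C. Stopped within the linear range with an equal volume of 12% SDS. Phosphate was read by modified molybdate absorbance and normalized to the DMSO control.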

Escherichia coli [6] = experiment: Selectivity ratio of IC50 for Escherichia coli MC4100 LptBFGC to IC50 for Escherichia coli MC4100 His6-tagged LptB
Escherichia coli [7] = experiment: Inhibition of Escherichia coli MC4100 LptBFGC overexpressed in Escherichia coli BL21 (deltaDE3) assessed as inorganic phosphate release after 5 mins by molybdate method
Procedure, shortened: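 LptBFGC was expressed from an LptCAB-His6 plasmid in BL21(λDE3) (50 μM IPTG, 2 h, 37 °C) and purified in DDM. Assayed at 0.2 μM in 50 mM Tris-HCl pH 8.0, 500 mM NaCl, 10% glycerol, 0.05% DDM. Varying inhibitor (2% DMSO) was preincubated 5 min at 25 °C, then ATP was added. Quenched in the linear range with SDS. Molybdate phosphate read-out, normalized to DMSO.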

## O=C1NC(=O)c2c1c(-c1ccccc1Cl)cc1c2c2cc(O)c(OCCCN3CCCC3)cc2n1CCO
Escherichia coli [1]
  MIC: > 100 µM
Escherichia coli [2]
  inhibition: Active
Escherichia coli [3]
  MIC: 100 µM (≈ 53.4 µg/mL)
Escherichia coli [4]
  inhibition: Active

## CN(C)CCCOc1cc2c(cc1O)c1c3c(c(-c4ccccc4Cl)cc1n2C)C(=O)NC3=O
Escherichia coli [1]
  MIC: > 100 µM
Escherichia coli [2]
  inhibition: Active
Escherichia coli [3]
  MIC: 25 µM (≈ 11.9 µg/mL)
Escherichia coli [4]
  inhibition: Active

## O=C1NC(=O)c2c1c(-c1ccccc1Br)cc1[nH]c3ccc(O)cc3c21
Escherichia coli [1]
  MIC: > 100 µM
Escherichia coli [2]
  inhibition: Active
Escherichia coli [3]
  MIC: 12.5 µM (≈ 5.09 µg/mL)
Escherichia coli [4]
  inhibition: Active

## CSc1ccccc1-c1cc2[nH]c3ccc(O)cc3c2c2c1C(=O)NC2=O
Escherichia coli [1]
  MIC: > 100 µM
Escherichia coli [2]
  inhibition: Active
Escherichia coli [3]
  MIC: 25 µM (≈ 9.36 µg/mL)
Escherichia coli [4]
  inhibition: Active

## O=C1NC(=O)c2c1c(-c1ccccc1Cl)cc1[nH]c3ccc(O)cc3c21
Escherichia coli [1]
  MIC: > 100 µM
Escherichia coli [3]
  MIC: 25 µM (≈ 9.07 µg/mL)

## O=C1NC(=O)c2c1c(-c1c(Cl)cccc1Cl)cc1[nH]c3ccc(O)cc3c21
Escherichia coli [5]
  inhibition: Dose-dependent effect
Escherichia coli [1]
  MIC: > 100 µM
Escherichia coli [6]
  Ratio IC50: 6
Escherichia coli [3]
  MIC: 12.5 µM (≈ 4.97 µg/mL)
Escherichia coli [7]
  inhibition: Dose-dependent effect

## Cn1c2cc(OCCCN3CCCC3)c(O)cc2c2c3c(c(-c4ccccc4Cl)cc21)C(=O)NC3=O
Escherichia coli [1]
  MIC: > 100 µM
Escherichia coli [2]
  inhibition: Active
Escherichia coli [3]
  MIC: 100 µM (≈ 50.4 µg/mL)
Escherichia coli [4]
  inhibition: Active

## Cn1c2cc(S(=O)(=O)CCCN3CCCC3)c(O)cc2c2c3c(c(-c4ccccc4Cl)cc21)C(=O)NC3=O
Escherichia coli [1]
  MIC: > 100 µM
Escherichia coli [2]
  inhibition: Active
Escherichia coli [3]
  MIC: 50 µM (≈ 27.6 µg/mL)
Escherichia coli [4]
  inhibition: Active
